Experimental data reported in ChEMBL document CHEMBL3352113, “Cytoprotective pyridinol antioxidants as potential therapeutic agents for neurodegenerative and mitochondrial diseases” (Bioorg Med Chem, 2014).
Activity calls are given as the source filed them. The rule behind the calls is not given here.

Assays:
Lymphocyte [1] = experiment: Inhibition of oxidative stress-induced mitochondrial membrane depolarization in diethyl maleate-treated human lymphocytes obtained from FRDA patient assessed as cells with intact mitochondrial membrane potential at 500 nM pretreated for 16 hrs using TMRM by FACS analysis (reference value: 95%); format: functional; set-up: scale not given: the % may be the effect or the level left
Lymphocyte [2] = experiment: Increase in ATP production in CoQ10-deficient lymphocytes (unknown origin) assessed as cellular ATP level at 5 uM after 48 hrs using luciferin-luciferase reaction by bioluminescence assay relative to control; format: functional
Outline: (§1)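 CoQ10-deficient lymphocyte line GM17932 grown in glucose-free RPMI 1640 with 25 mM galactose, 2 mM glutamine and 10% dialyzed FBS, forcing oxidative phosphorylation. Incubated with compounds at 5, 10 or 25 µM for 48 h. Total intracellular ATP measured by luciferin–luciferase reaction, expressed as % of untreated control.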

Lymphocyte [3] = experiment: Inhibition of lipid peroxidation in diethyl maleate-treated human lymphocytes obtained from FRDA patient at 100 to 250 nM after 16 hrs using C11-BODIPY581/591 by FACS analysis; format: functional, cell-based
Outline: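 FRDA lymphocytes depleted of glutathione with DEM, probed with C11-BODIPY581/591. Green (oxidized) fluorescence read by flow cytometry at 490/510 nm. Median mean fluorescence taken relative to untreated control and converted to % lipid peroxidation scavenging; mean ± SEM, n = 3.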

Bos taurus [4] = species on record: Bos taurus; experiment: Inhibition of bovine heart mitochondrial NADH oxidase complex I/III/IV assessed as remaining activity at 10 uM by spectrophotometry relative to untreated control
Bos taurus [5] = species on record: Bos taurus; experiment: Inhibition of bovine heart mitochondrial NADH oxidase complex I/III/IV assessed as remaining activity at 5 uM by spectrophotometry relative to untreated control
[6] = Drug metabolism in bovine liver microsomes at 25 uM after 30 mins by reverse phase HPLC analysis; format: ADME, Bos taurus; conditions: cattle, read-out: Drug metabolism
Outline: (§2)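 Compounds incubated 30 min with activated bovine liver microsomes. Remaining parent compound quantified by reversed-phase HPLC and expressed as % recovered; mean ± SD.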

Lymphocyte [7] = experiment: Cytoprotective activity in human lymphocytes obtained from Leigh's syndrome patient assessed as viable cells at 0.1 uM after 16 hrs by trypan blue exclusion assay; format: functional; conditions: read-out: Activity
Outline: (§3)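 Lymphocytes from FRDA or Leigh's syndrome patients, grown in RPMI-1640 with 15% fetal calf serum and 2 mM glutamine, kept in log phase. Test agents at 0.1, 0.5 and 2.5 µM; diethyl maleate (DEM) added to deplete glutathione and induce oxidative stress. Viability expressed relative to untreated cells (100%). Values are mean ± SD/SEM as tabulated.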

Lymphocyte [8] = experiment: Cytoprotective activity in human lymphocytes obtained from Leigh's syndrome patient assessed as viable cells at 2.5 uM after 16 hrs by trypan blue exclusion assay; format: functional; conditions: read-out: Activity; outline: as §3
Bos taurus [9] = species on record: Bos taurus; experiment: Inhibition of bovine heart mitochondrial NADH oxidase complex I/III/IV assessed as remaining activity at 1 uM by spectrophotometry relative to untreated control
Lymphocyte [10] = experiment: Inhibition of ROS generation in diethyl maleate-treated human lymphocytes obtained from FRDA patient compound pretreated for 16 hrs using DCFH-DA by FACS analysis; format: functional, cell-based
Outline: (§4)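 FRDA lymphocytes pretreated with compounds at 100, 250 and 500 nM for 16 h, then given DEM for 80 min to raise ROS. Stained with DCFH-DA for 15 min, then DCF fluorescence read by flow cytometry. Reported as % ROS scavenging; mean ± SEM of three experiments run in duplicate.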

[11] = Metabolic stability in bovine liver microsomes at 25 uM after 30 mins by reverse phase HPLC analysis; format: ADME, Bos taurus; conditions: cattle, read-out: Stability; outline: as §2
Lymphocyte [12] = experiment: Cytoprotective activity in human lymphocytes obtained from FRDA patient assessed as viable cells after 16 hrs by trypan blue exclusion assay; format: functional, cell-based; outline: as §3
Lymphocyte [13] = experiment: Inhibition of oxidative stress-induced mitochondrial membrane depolarization in diethyl maleate-treated human lymphocytes obtained from FRDA patient assessed as cells with intact mitochondrial membrane potential at 100 nM pretreated for 16 hrs using TMRM by FACS analysis (reference value: 95%); format: functional; set-up: scale not given: the % may be the effect or the level left
Lymphocyte [14] = experiment: Cytoprotective activity in human lymphocytes obtained from FRDA patient assessed as viable cells at 0.5 uM after 16 hrs by trypan blue exclusion assay; format: functional; conditions: read-out: Activity; outline: as §3
Lymphocyte [15] = experiment: Increase in ATP production in CoQ10-deficient lymphocytes (unknown origin) assessed as cellular ATP level at 25 uM after 48 hrs using luciferin-luciferase reaction by bioluminescence assay relative to control; format: functional; outline: as §1
Lymphocyte [16] = experiment: Cytoprotective activity in human lymphocytes obtained from FRDA patient assessed as viable cells at 0.1 uM after 16 hrs by trypan blue exclusion assay; format: functional; conditions: read-out: Activity; outline: as §3
Lymphocyte [17] = experiment: Cytoprotective activity in human lymphocytes obtained from Leigh's syndrome patient assessed as viable cells after 16 hrs by trypan blue exclusion assay; format: functional, cell-based; outline: as §3
Lymphocyte [18] = experiment: Increase in ATP production in CoQ10-deficient lymphocytes (unknown origin) assessed as cellular ATP level at 10 uM after 48 hrs using luciferin-luciferase reaction by bioluminescence assay relative to control; format: functional; outline: as §1
Lymphocyte [19] = experiment: Inhibition of ROS generation in diethyl maleate-treated human lymphocytes obtained from FRDA patient compound pretreated at 100 to 500 nM for 16 hrs using DCFH-DA by FACS analysis; format: functional, cell-based; outline: as §4
Lymphocyte [20] = experiment: Inhibition of oxidative stress-induced mitochondrial membrane depolarization in diethyl maleate-treated human lymphocytes obtained from FRDA patient assessed as cells with intact mitochondrial membrane potential at 250 nM pretreated for 16 hrs using TMRM by FACS analysis (reference value: 95%); format: functional; set-up: scale not given: the % may be the effect or the level left
Bos taurus [21] = species on record: Bos taurus; experiment: Inhibition of bovine heart mitochondrial NADH oxidase complex I/III/IV assessed as remaining activity by spectrophotometry relative to untreated control
Lymphocyte [22] = experiment: Cytoprotective activity in human lymphocytes obtained from FRDA patient assessed as viable cells at 2.5 uM after 16 hrs by trypan blue exclusion assay; format: functional; conditions: read-out: Activity; outline: as §3
Lymphocyte [23] = experiment: Inhibition of oxidative stress-induced mitochondrial membrane depolarization in diethyl maleate-treated human lymphocytes obtained from FRDA patient assessed as cells with intact mitochondrial membrane potential pretreated for 16 hrs using TMRM by FACS analysis; format: functional, cell-based
Lymphocyte [24] = experiment: Cytoprotective activity in human lymphocytes obtained from Leigh's syndrome patient assessed as viable cells at 0.5 uM after 16 hrs by trypan blue exclusion assay; format: functional; conditions: read-out: Activity; outline: as §3

metabolised at 0.5 h, 25 µM [6]: 20% | remaining at 0.5 h, 25 µM [11]: 70%
SMILES: CCCCCCCCCCCCCCCCc1nc(N(C)C)c(C)c(C)c1O
Activity (Lymphocyte [1]): 92% | Activity (Lymphocyte [2]): 100% | inhibition (Lymphocyte [3]): Active | Activity (Bos taurus [4]): 92% | Activity (Bos taurus [5]): 95% | viability at 0.1 µM (Lymphocyte [7]): 29% | viability at 2.5 µM (Lymphocyte [8]): 83% | Activity (Bos taurus [9]): 98% | inhibition (Lymphocyte [10]): Dose-dependent effect | Activity (Lymphocyte [12]): Dose-dependent effect | Activity (Lymphocyte [13]): 67% | viability at 0.5 µM (Lymphocyte [14]): 91% | Activity (Lymphocyte [15]): 41% | viability at 0.1 µM (Lymphocyte [16]): 80% | Activity (Lymphocyte [17]): Dose-dependent effect | Activity (Lymphocyte [18]): 79% | inhibition (Lymphocyte [19]): Active | Activity (Lymphocyte [20]): 84% | inhibition (Bos taurus [21]): Dose-dependent effect | viability at 2.5 µM (Lymphocyte [22]): 92% | inhibition (Lymphocyte [23]): Dose-dependent effect | viability at 0.5 µM (Lymphocyte [24]): 78%
